Beta apoptosis – blocks beta cell apoptosis | protection from apoptosis, % (test concentration not listed) | hit rate 0.8% among 300,000 | INS-1E cytokine-induced death, ATP luminescence, 48 h; percent of positive-control rescue, neutral wells zero | AID 435005;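 active = Every replicate reaches about 75%, or at least half do and their mean reaches it too, limit read from the data; inconclusive = At least half of replicates reach the limit but their mean does not; inactive = Under half of replicates reach the limit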;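 note: higher means more ATP so stronger rescue from cytokine killing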
XBP1 UPR activ – adaptive UPR (XBP1) activation | CHO-XBP1 luciferase reporter, IRE1-XBP1 UPR activation, luminescence; percent of tunicamycin response, DMSO as zero | activation, % at 20 µM | hit rate 0.33% among 330,000 | AID 463104;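 active = versus positive control, 20 µM dose yields 30% or more activation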
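assay system = CHO-XBP1 luciferase reporter cells | amount = 1000 cells/well | buffer or medium = F12 plus 10% FBS | compound dosing = single point, 20 µM final compound, 1% DMSO | incubation = 16-18 h cell attachment at 37 °C, then 6 h compound exposure | detection = Steady-Glo luminescence read | controls = tunicamycin 10 µg/mL and vehicle-only wells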
Mdm2 MdmX PPI – inhibitors of human Mdm2/MdmX interaction | O15151+Q00987 | inhibition, % at 8 µM | hit rate 3% among 330,000 | SaOS-2 split-luciferase Mdm2/MdmX complementation, luminescence;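 active = inhibition of at least 50% at 8 µM in the primary screen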
CHOP UPR activ – activators of apoptotic arm of unfolded protein response (CHOP) | CHO-CHOP luciferase reporter, UPR activation, luminescence; percent of tunicamycin response over DMSO baseline | activation, % at 10 µM | hit rate 0.34% among 330,000 | AID 449763;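 active = at 10 µM dose, activation of 40% or more, normalized to positive control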
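Test system: CHO-CHOP cells, stable luciferase reporter of PERK-eIF2a-CHOP signalling | Quantity: 500 CHO-CHOP cells per well | Buffer or medium: F12 plus 10% serum | Compound dosing: 10 µM single point, 0.5% DMSO | Schedule: 6 h compound treatment, 37 °C | Signal: Luciferase luminescence | Control set: Tunicamycin high control, DMSO low control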
CSC inhib – blocks cancer stem cells; cancer stem cell-like cells viability, luminescence; inhibition, % at 7.5 µM; hit rate 1.1% among 300,000; in the data active = inhibition above about 75%; inconclusive = no clear call, values can overlap the other calls; tested in HMLE shEcad cells
SKKanGAS inh – blocks kanamycin growth of S. pyogenes SKKanGAS strain | BacTiter-Glo, 6 h | inhibition, % at 7.5 µM | hit rate 1.3% among 300,000;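 active = mean replicate score, as percent of positive control median, at least 50; inconclusive = mean below 50 but one replicate at or above 50; inactive = mean and every replicate below 50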;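 note: strain carries kanamycin resistance gene driven by streptokinase promoter and grows in 40 µg/ml kanamycin; loss of luminescence reflects streptokinase promoter inhibition or plain growth inhibition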
UPR CHOP confirm – apoptotic UPR (CHOP) activation, confirmed; hit rate 64% among 1,000; CHO-CHOP cells, CHOP-luciferase reporter luminescence; percent of tunicamycin response, DMSO as zero; activation, % at 10 µM; shares compounds with CHOP UPR activ; in the data active = activation above about 33%
XBP1 UPR conf – confirmation of adaptive unfolded protein response (XBP1) activators; shares compounds with XBP1 UPR activ; CHO-XBP1 IRE1-XBP1 luciferase reporter, luminescence; activation, % at 20 µM; hit rate 63% among 1,000; AID 485299;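 active = reporter signal at least 30% of the positive control's activation in two or more of four replicate wells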
Mdm2-MdmX conf – human Mdm2/MdmX binding inhibition, confirmed; shares compounds with Mdm2 MdmX PPI; luminescent assay; inhibition, % at 8 µM; hit rate 55% among 10,000; AID 489028; in the data active = inhibition above about 40%
Full FLuc ctr – counter-screen for Mdm2/MdmX inhibitors: full-length luciferase. AID 504607. inhibition, % at 8 µM. shares compounds with Mdm2 MdmX PPI. SaOS-2 full-length luciferase counterscreen, luminescence. hit rate 77% among 6,200;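 active = mean inhibition at 8 µM reaching about 37%, which flags the compound as non-specific, limit read from the data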;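 note: p53-null SaOS-2 cells with luciferase driven by a doxycycline-inducible promoter; compound on cells about two nights before reading with doxycycline added after day one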
Numbers stand for hits; . = inactive; ? = inconclusive; / = no result given. In the library only some 4.8% were active in any assay of this set; here they are far more common.

SMILES	Beta apoptosis	XBP1 UPR activ	Mdm2 MdmX PPI	CHOP UPR activ	CSC inhib	SKKanGAS inh	UPR CHOP confirm	XBP1 UPR conf	Mdm2-MdmX conf	Full FLuc ctr
c1ccc(N=Nc2ccc3cccccc2-3)cc1	/	83.1	.	67.3	.	.	.	60.5	/	/
NS(=O)(=O)c1ccc(N/N=C/c2cn(-c3ccccc3)nc2-c2ccccc2)c([N+](=O)[O-])c1	91.1	78.4	84.0	104.4	139.9	.	.	74.8	.	/
CCc1ccc(N2C(=O)C(Cl)=C(Nc3ccc(C(=O)N4CCCC4)cc3)C2=O)cc1	.	.	95	104	/	/	.	/	95	39
CCCC(=O)NC(c1ccccc1)c1ccc2cccnc2c1O (stereo not drawn)	99	.	79	51	108	.	.	/	89	49
COc1cc(SC#N)ccc1N=Cc1c(C)[nH]n(-c2ccc(C)c(C)c2)c1=O	79	54	87	68	97	.	39	73	91	52
Oc1c(C(c2ccccn2)N2CCC(Cc3ccccc3)CC2)cc(Cl)c2cccnc12 (stereo not drawn)	.	.	56	43	/	75	74	/	.	.
O=C(CC1C(=O)NCCN1CC1CCCCC1)NCCCN1CCOCC1 (stereo not drawn)	.	.	.	.	.	.	/	/	/	/
Cc1ccc(NC(=O)CN2C(=O)NC(Cc3ccccc3)C2=O)cc1Cl (stereo not drawn)	.	.	.	.	/	/	/	/	/	/
Cc1ccccc1/C=C/C(=O)c1ccc([N+](=O)[O-])o1	122	.	100	112	.	62	68	/	86	55
CC1(C)CC(=O)C2=C(C1)Oc1ncn(CCO)c(=N)c1C2c1ccccc1 (stereo not drawn)	.	.	.	.	.	.	/	/	/	/
Cc1nc(NCc2ccco2)c2c(C)c(C)sc2n1	.	.	100.4	40.6	97.6	.	.	/	95.8	53.8
CCOC(=O)[C@@H]1[C@H]2COc3ccc(Br)cc3[C@@H]2N2C(=O)N(c3ccc(Cl)cc3)C(=O)[C@@]12C	.	.	.	.	.	/	/	/	/	/
CCc1ccc(NC2=CC(=O)C(=O)c3ccccc32)cc1	/	.	69.7	62.3	/	/	.	/	64.8	85.0
CC(=O)c1ccc(NC(=S)N2CCN(CCN3C(=O)c4cccc5cccc(c45)C3=O)CC2)cc1	.	.	.	.	.	.	/	/	/	/
Cc1cc(C)nc(SCC(=O)NN=Cc2ccc(C)o2)n1	.	.	.	.	.	/	/	/	/	/
Cc1cnc(NC(=O)c2cc(S(=O)(=O)N(C)C)ccc2N2CCCC2)s1	.	98	53	96	.	/	105	87	.	50
O=C(NC(NC(=S)Nc1cccc(C(=O)O)c1)C(Cl)(Cl)Cl)OCc1ccccc1 (stereo not drawn)	.	.	.	.	.	.	/	/	/	/
CCCCNC1C(CC)C(CCC)C(C#N)(C#N)C1(C#N)C#N (stereo not drawn)	.	.	61	74	.	.	34	/	.	56
O=c1[nH]c(-c2ccc(-c3cccc(Cl)c3)o2)nc2ccccc12	.	91.9	.	74.1	.	/	105.4	176.2	/	/
Cc1ccc(-c2nc(N3CCN(C)CC3)c3ccccc3n2)cc1	.	.	.	.	.	.	/	/	/	/
C=CCNC(=S)N/N=C(\C)c1ccccn1	93.4	.	91.4	211.4	113.6	81.1	203.3	/	63.8	.
COc1cc(SC#N)ccc1N=Cc1c(C)[nH]n(-c2ccc(Cl)cc2)c1=O	.	101.0	.	86.4	.	.	88.8	134.5	/	/
O=CC1=C(c2ccccc2)Oc2ccccc2O1	.	36.7	56.8	67.4	.	.	72.4	33.1	.	/
CC1CCC(NC(=O)c2ccc3c(c2)S(=O)(=O)c2ccccc2C3=O)CC1 (stereo not drawn)	.	.	.	.	.	.	/	/	/	/
CC(C)C[C@@]12C(=O)N(c3cccc(F)c3)C(=O)N1[C@H](c1ccc(Br)cc1)[C@@H]1C(=O)N(C(C)(C)C)C(=O)[C@@H]12	.	.	.	.	.	.	/	/	/	/
SMILES	Beta apoptosis	XBP1 UPR activ	Mdm2 MdmX PPI	CHOP UPR activ	CSC inhib	SKKanGAS inh	UPR CHOP confirm	XBP1 UPR conf	Mdm2-MdmX conf	Full FLuc ctr
O=C(NCc1cccnc1)c1ccc(-c2ccc(Cl)cc2)o1	.	.	.	.	.	.	/	/	/	/
O=c1c2c3c(sc2ncn1/N=C/c1ccc([N+](=O)[O-])o1)CCCC3	.	.	57.6	213.4	103.4	.	194.9	/	43.2	57.4
CCOc1cc(C=C(C(=O)OC)C(=O)OC)ccc1OCc1ccc([N+](=O)[O-])cc1	.	.	96	220	.	/	242	/	75	44
COc1ccc(C(=O)C(CN2CCOCC2)c2ccccc2)cc1 (stereo not drawn)	.	.	79.5	45.7	.	.	35.5	/	80.8	.
C#CCn1c(=NC(=O)c2ccc(S(=O)(=O)N3CCc4ccccc4C3)cc2)sc2cc(S(N)(=O)=O)ccc21	104	58	86	82	/	.	.	83	55	.
CCN(CC(=O)Nc1ccc(NC(C)=O)cc1)C(=O)CC1OC(=O)c2ccccc21 (stereo not drawn)	.	.	.	.	.	.	/	/	/	/
COc1ccc(S(=O)(=O)N2CCN(C(=O)c3cc4c(s3)CCC4)CC2)cc1	.	.	.	.	.	/	/	/	/	/
COc1ccc(N=c2oc3ccc(OC)cc3cc2-c2nc3ccccc3[nH]2)cc1	.	84.3	92.7	134.7	.	.	147.0	132.6	.	/
CCCN1C/C(=C/c2ccc3c(c2)OCO3)C(=O)/C(=C/c2ccc3c(c2)OCO3)C1	.	.	99	55	87	.	115	/	.	68
CCOC(=O)C1CCN(Cc2ccc(O)c3ncccc23)CC1	84.9	.	81.0	234.8	.	.	142.3	/	61.5	50.2
CSc1ccc(CN2CCC(n3nccc3NC(=O)CCCc3ccccc3)CC2)cc1	.	.	.	.	.	.	/	/	/	/
Cn1c2ccccc2c(=O)c2c(=O)n(-c3ccccc3)c(-c3ccc(C(C)(C)C)cc3)nc21	.	.	88.8	58.9	.	.	.	/	78.6	54.6
CCN(CC)S(=O)(=O)c1ccc(-c2nnc(SCC(=O)N3CCc4ccccc43)o2)cc1	.	209	75	70	.	.	.	.	.	/
O=C(N/N=C/c1ccccn1)c1cc(-c2ccc(Cl)cc2)nc2ccccc12	.	.	76	264	.	62	290	/	.	/
OCC#CCSc1nnc(-c2cccc3ccccc23)o1	.	.	.	.	/	/	/	/	/	/
CN1CCN(C2=Cc3ccccc3Sc3cc(F)ccc32)CC1	.	.	.	.	.	.	/	/	/	/
Cc1cc(C)nc(SCc2ccc(C(=O)N/N=C/c3cccc(O)c3O)cc2)n1	95.3	53.4	74.9	139.8	109.9	.	77.4	52.0	67.8	.

Screening data: PubChem BioAssay, several laboratories
